By IC50 is commonly meant the concentration at which inhibition is half-maximal.

Data set [1] relates to Heme. Briefly: Inhibition of heme crystallization after 16 hrs. The procedure, abridged: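 Heme crystal extension was seeded with 2.5 nmol heme crystal and run with 50 µM heme in 0.1 M ammonium acetate, pH 4.8, at 37°C for 16 h. Crystal extension was quantified by the differential solubility of free versus crystalline heme in 0.15 M sodium bicarbonate. IC50 came from a four-parameter logistic fit and is given as mean ± s.e.m. of triplicate experiments.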

Data set [2] deals with Heme. Briefly: Displacement of [3H]astemizole from free heme crystal at 15 uM after 16 hrs by scintillation counting. An outline of the steps: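 [3H]-astemizole (27 Ci/mmol) was incubated in triplicate with a 5 nmol heme crystal seed and 50 µM heme in 0.1 M ammonium acetate, pH 4.8, for 16 h at 37°C. Crystal was pelleted, sonicated, and spun through 1.7 M sucrose at 200,000 × g. The pellet was decrystallized in 50 mM NaOH/2% SDS and counted by scintillation.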
Background: In a radioligand displacement assay an active substance lowers the binding of a labelled ligand.

The test system of data set [3] is Plasmodium falciparum. Briefly: Antiplasmodial activity against Plasmodium falciparum infected in erythrocytes assessed as stabilization of free heme at 0.05 uCi after 16 hrs by scintillation counting. The following applies: tested as the 3H-labelled form. Type of data set: functional, organism-based.
Data set [4] has as its system Heme. The experiment in a line: Inhibition of heme crystallization at 7.5 uM after 24 hrs at pH 5.2 - 5.6.
Data set [5] has as its system Plasmodium yoelii. The experiment in a line: Antimalarial activity against chloroquine-sensitive Plasmodium yoelii 17X infected in mice (Mus musculus) assessed as complete cure from parasite infection at 300 mg/m'2, perorally daily for 4 days administered 2 hrs post infection measured on day 4. Type of data set: functional, organism-based. The procedure, abridged:
(§1)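 P. yoelii 17X lethal strain was used in male C57/BL6 mice (5-6 weeks, 25 ± 2 g), assessed by the 4-d suppression test. Drug or an equal volume of vehicle was given intraperitoneally or per os. Parasitemia is reported as mean ± s.e.m. Cure meant survival to day 30 with cleared parasitemia and no recrudescence over a further 30 days. Two-tailed t-test was used.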

Data set [6] deals with Plasmodium vinckei. The experiment in a line: Antimalarial activity against chloroquine-sensitive Plasmodium vinckei infected in mice (Mus musculus) assessed as reduction in parasitemia at 30 mg/m'2, intraperitoneally […]. Type of data set: functional.
Data set [7] relates to Plasmodium yoelii. The experiment in a line: Antimalarial activity against chloroquine-sensitive Plasmodium yoelii 17X infected in mice (Mus musculus) assessed as reduction in parasitaemia at 15 mg/m'2, […] administered 2 hrs post infection […]. Type of data set: functional.
Data set [8] deals with Plasmodium falciparum. Briefly: Antimalarial activity against Plasmodium falciparum 3D7 assessed as inhibition of parasite growth after 48 to 96 hrs by [3H]hypoxanthine incorporation assay. Type of data set: functional, organism-based. An outline of the steps: (§2)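 Synchronized ring-stage parasites in RPMI 1640 with 10% human serum, 0.2% parasitemia and 2-4% hematocrit, were exposed to drug for 48 or 96 h with [3H]-hypoxanthine. Growth was read as radioactive incorporation. IC50 came from a four-parameter logistic fit and is given as mean ± s.e.m. of triplicate experiments.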

Data set [9] concerns Plasmodium vinckei. The experiment in a line: Antimalarial activity against chloroquine-sensitive Plasmodium vinckei infected in mice (Mus musculus) assessed as complete cure from parasite infection at 300 mg/m'2, perorally qd for 4 days administered 2 hrs post infection measured on day 4. Type of data set: functional. An outline of the steps: (§3)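 Male C57/BL6 mice (5-6 weeks, 25 ± 2 g) were infected with the P. vinckei Rhodain strain and assessed by the 4-d parasite suppression test. Astemizole tartrate or acetate, or an equal volume of vehicle, was given intraperitoneally or per os. Parasitemia is reported as mean ± s.e.m. Cure meant survival to 30 days post infection with parasitemia cleared and no recrudescence over the next 30 days. Two-tailed Student's t-test was used.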

Data set [10] deals with Plasmodium falciparum. Briefly: Antimalarial activity against Plasmodium falciparum Dd2 assessed as inhibition of parasite growth after 48 to 96 hrs by [3H]hypoxanthine incorporation assay. Type of data set: functional, organism-based. An outline of the steps: as §2
Data set [11] has as its system Plasmodium yoelii. The experiment in a line: Antimalarial activity against chloroquine-sensitive Plasmodium yoelii 17X infected in mice (Mus musculus) assessed as complete cure from parasite infection at 15 mg/m'2, intraperitoneal daily for 4 days administered 2 hrs post infection measured on day 5. Type of data set: functional, organism-based. An outline of the steps: as §1

For data set [12], the system named is Plasmodium falciparum. Briefly: Antimalarial activity against Plasmodium falciparum ItG assessed as inhibition of parasite growth after 48 to 96 hrs by [3H]hypoxanthine incorporation assay. Type of data set: functional, organism-based. The procedure, abridged:
as §2

Data set [13] deals with Plasmodium vinckei. The experiment in a line: Antimalarial activity against chloroquine-sensitive Plasmodium vinckei infected in mice (Mus musculus) assessed as complete cure from parasite infection at 30 mg/m'2, intraperitoneally qd for 4 days administered 2 hrs post infection measured on day 5. Type of data set: functional. An outline of the steps:
as §3

Data set [14] has as its system Plasmodium vinckei. Briefly: Antimalarial activity against chloroquine-sensitive Plasmodium vinckei infected in mice (Mus musculus) assessed as reduction in parasitemia at 15 mg/m'2, intraperitoneally […]. Type of data set: functional.
Data set [15] can be described thus: Oral bioavailability in human. The settings on record: in vivo, read-out: Activity. Type of data set: ADME, organism-based.
The next data set concerns Plasma. Briefly: Metabolic stability in human plasma assessed as desmethylastemizole half life. Type of data set: ADME, cell-free.
The test system of data set [16] is Plasmodium vinckei. The experiment in a line: Antimalarial activity against chloroquine-sensitive Plasmodium vinckei infected in mice (Mus musculus) assessed as complete cure from parasite infection at 15 mg/m'2, intraperitoneally qd for 4 days administered 2 hrs post infection measured on day 5. Type of data set: functional. The procedure, abridged: as §3
A short description of data set [17]: Drug level in Plasmodium falciparum Dd2 infected erythrocyte lysate at 1.5 uCi after 20 hrs. Type of data set: ADME, cell-based.
The nature of data set [18]: Drug level in hemozoin of Plasmodium falciparum 3D7 at 1.5 uCi after 20 hrs. The following applies: plasmodium falciparum 3d7, 20 h. Type of data set: ADME. An outline of the steps:
(§4)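 Duplicate 12 mL ring-stage cultures at 5% parasitemia were incubated with 1.5 µCi [3H]-astemizole for 20 h. Erythrocytes were harvested at the trophozoite stage and washed. Hemozoin was extracted by hypotonic lysis and purified by sucrose-cushion ultracentrifugation, then decrystallized in NaOH/SDS and counted by scintillation.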

A short description of data set [19]: Drug level in Plasmodium falciparum 3D7 infected erythrocyte lysate at 1.5 uCi after 20 hrs. Type of data set: ADME, cell-based.
Data set [20] in a line: Drug level in chloroquine-sensitive Plasmodium falciparum Dd2 culture at 1.5 uCi after 20 hrs. Type of data set: ADME. The settings on record: plasmodium falciparum dd2, 20 h.
The nature of data set [21]: Drug level in chloroquine-resistant Plasmodium falciparum Dd2 lysate at 1.5 uCi after 20 hrs. Type of data set: ADME. The settings on record: plasmodium falciparum dd2, 20 h. The procedure, abridged: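 Duplicate 12 mL ring-synchronized cultures (RPMI 1640, 10% human serum; 5% parasitemia) incubated 20 h with 1.5 µCi tritiated drug. Trophozoite-stage erythrocytes harvested and washed once. Hemozoin released by hypotonic lysis, then pelleted through 1.7 M sucrose/50 mM Tris-HCl pH 8.0 at 200,000 × g for 15 min. Pellet decrystallized in 50 mM NaOH, 2% SDS; radioactivity read by scintillation counting.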

Data set [22] can be described thus: Drug level in hemozoin of Plasmodium falciparum Dd2 at 1.5 uCi after 20 hrs. Type of data set: ADME. The settings on record: plasmodium falciparum dd2, 20 h. The procedure, abridged: as §4
Data set [23] in a line: Drug level in chloroquine-sensitive Plasmodium falciparum 3D7 culture at 1.5 uCi after 20 hrs. Type of data set: ADME. The settings on record: plasmodium falciparum 3d7, 20 h.
A short description of data set [24]: Drug level in chloroquine-sensitive Plasmodium falciparum 3D7 lysate at 1.5 uCi after 20 hrs. Type of data set: ADME. The following applies: plasmodium falciparum 3d7, 20 h.

Activity calls are given as the source filed them. The calls are words filed in the database; no cut-off is given here. A value given as a limit tells only on which side of the number the result lay.

`C=C[C@H]1CN2CC[C@H]1C[C@@H]2[C@@H](O)c1ccnc2ccc(OC)cc12`: the inhibition result in the data set on Heme [1] was “Active”. Moreover, the outcome in the data set on Heme [2] was Active.
`C=C[C@H]1CN2CC[C@H]1C[C@H]2[C@H](O)c1ccnc2ccc(OC)cc12`: in the data set with Heme [1], the inhibition result is “inactive”. Further, in the data set with Heme [2], the result was inactive.
Consider `CC1(C)S[C@@H]2[C@H](NC(=O)[C@H](N)c3ccccc3)C(=O)N2[C@H]1C(=O)O`, for which the inhibition result in the data set on Heme [1] was “inactive”. The outcome in the data set on Heme [2] was inactive.
On to `CCN(CC)CCCC(C)Nc1c2ccc(Cl)cc2nc2ccc(OC)cc12` (stereo unspecified), for which, in the data set with Heme [1], the inhibition result was “Active”. Further, the outcome with Heme [2] was Active.
As to `CCN(CC)CCCC(C)Nc1ccnc2cc(Cl)ccc12` (stereo unspecified), in the data set with Plasmodium falciparum [3], the outcome was Active. Moreover, the inhibition entry in the data set on Heme [4] (tested as the 3H-labelled form) was “Active”. Moreover, the outcome in the data set on Heme [2] (tested as the 3H-labelled form) was inactive.
For `COc1ccc(CCN(C)CCCC(C#N)(c2ccc(OC)c(OC)c2)C(C)C)cc1OC` (stereo unspecified), the inhibition result in the data set on Heme [1] was “inactive”. Besides, the outcome in the data set on Heme [2] was inactive.
For the compound `C[C@@H]1CC[C@H]2[C@@H](C)C(=O)O[C@@H]3O[C@@]4(C)CC[C@@H]1[C@]32OO4`, the inhibition entry in the data set with Heme [1] is “inactive”. Besides, the outcome in the data set with Heme [2] was inactive.
As for `OC(c1cc(C(F)(F)F)nc2c(C(F)(F)F)cccc12)C1CCCCN1` (stereo unspecified), the inhibition entry in the data set with Heme [1] was “inactive”. For the same compound, in the data set on Heme [2], the outcome was inactive.
Consider `COc1ccc(CCN2CCC(Nc3nc4ccccc4n3Cc3ccc(F)cc3)CC2)cc1` [ASTEMIZOLE], for which the outcome with Plasmodium yoelii [5], in the data set with Plasmodium falciparum [3] and in the data set on Plasmodium vinckei [9] was Active. The figures for the “inhibition (INH)” value in the data set with Plasmodium vinckei [6] and with Plasmodium yoelii [7] were 80% and 44%, respectively. The IC50 in the data set with Heme [1] came out at 12.3 µM; with Plasmodium falciparum [8], 0.227 µM; in the data set with Plasmodium falciparum [10], 0.457 µM; in the data set with Plasmodium falciparum [12], 0.734 µM. In addition, in the data set on Heme [4], the inhibition entry is “Active”. Moreover, the outcome in the data set on Plasmodium yoelii [11] and with Plasmodium vinckei [13] was inactive.
Regarding `Oc1ccc(CCN2CCC(Nc3nc4ccccc4n3Cc3ccc(F)cc3)CC2)cc1` [DESMETHEYLASTEMIZOLE], the “inhibition (INH)” value with Plasmodium vinckei [14] is given as “<=81%”; with Plasmodium yoelii [7], 40%. In addition, the bioavailability in data set [15] worked out at 95%. Also, in the data set on Plasma, the t1/2 stood at 170 h. Besides, the IC50 in the data set with Heme [1] was 8.13 µM; in the data set on Plasmodium falciparum [8], 0.117 µM; in the data set with Plasmodium falciparum [10], 0.106 µM; in the data set with Plasmodium falciparum [12], 0.0568 µM. The result with Plasmodium yoelii [11] and in the data set on Plasmodium vinckei [16] was inactive.
For the compound `Fc1ccc(Cn2c(NC3CCNCC3)nc3ccccc32)cc1` [TECASTEMIZOLE], the concentration for half-maximal inhibition (IC50) in the data set on Plasmodium falciparum [8] was 4.48 µM; in the data set with Plasmodium falciparum [10], 3.59 µM; in the data set on Plasmodium falciparum [12], 2.23 µM.
Regarding `[3H]C([3H])([3H])Oc1ccc(CCN2CCC(Nc3nc4ccccc4n3Cc3ccc(F)cc3)CC2)cc1` [[3H]-ASTEMIZOLE], the Drug uptake was 144 cpm/uL in data set [17]; 19656 cpm/uL in data set [18]; 179 cpm/uL in [19]; 17.9 cpm/uL in data set [20]; 2598 cpm/uL in data set [21]; 21389 cpm/uL in data set [22]. Besides, the Drug uptake came out at 20.9 cpm/uL in [23] and 2105 cpm/uL in [24].
As for `[3H]c1nc2c([3H])c(Cl)c([3H])c([3H])c2c(N([3H])C([3H])(C([3H])([3H])[3H])C([3H])([3H])C([3H])([3H])C([3H])([3H])N(C([3H])([3H])C([3H])([3H])[3H])C([3H])([3H])C([3H])([3H])[3H])c1[3H]` (stereo unspecified) [[3H]-CHLOROQUINE], in the data set with Heme [1], half-maximal inhibition (IC50) was put at 5.74 µM.

The values are drawn from ChEMBL document CHEMBL1240313, “A clinical drug library screen identifies astemizole as an antimalarial agent” (Nat Chem Biol, 2006).
